From ChEMBL document CHEMBL3785023, “Development and Pharmacological Characterization of Selective Blockers of 2-Arachidonoyl Glycerol Degradation with Efficacy in Rodent Models of Multiple Sclerosis and Pain” (J Med Chem, 2016) come the findings set out here.

One series deals with Salmonella typhimurium. The series is described as follows: Mutagenicity in Salmonella typhimurium TA98 assessed as increase in number of colonies at 1 uM by Ames test. Particulars: salmonella enterica subsp. enterica serovar typhimurium. It is filed as toxicity, organism-based. In general terms: The Ames test uses bacterial strains that need an amino acid and regain growth without it when mutated back.

Series [1] concerns Heart. Description: Cardiotoxicity in Langendorff-perfused Sprague-Dawley rat heart assessed as intraventricular conduction time at 0.1 uM by ECG analysis (reference value: 14.26 +/- 0.71 milliseconds). In kind it is toxicity, tissue-based, Cardiac ventricle.
For series [2], the system named is Mus musculus. Description: In vivo inhibition of MAGL in CD-1 mouse assessed as 2-AG level in pawskin at 0.3 mg/kg, ip coadministered with formalin by LC-MS analysis (reference value: 10.8 +/- 1.5 pmol/g). It is filed as functional.
Series [3] concerns Heart. Description: Cardiotoxicity in Langendorff-perfused Sprague-Dawley rat heart assessed as corrected time duration of action potential at 0.001 uM by ECG analysis (reference value: 155.26 +/- 2.96 milliseconds). In kind it is toxicity, tissue-based.
Series [4] deals with Mus musculus. The series is described as follows: In vivo inhibition of MAGL in CD-1 mouse assessed as 2-AG level in spinal cord at 0.3 mg/kg, ip coadministered with formalin by LC-MS analysis (reference value: 3.8 +/- 0.4 pmol/g). It is filed as functional.
Series [5] has as its target T1, Fatty-acid amide hydrolase 1 (Homo sapiens, UniProt O00519).
T1 sequence (O00519 whole entry): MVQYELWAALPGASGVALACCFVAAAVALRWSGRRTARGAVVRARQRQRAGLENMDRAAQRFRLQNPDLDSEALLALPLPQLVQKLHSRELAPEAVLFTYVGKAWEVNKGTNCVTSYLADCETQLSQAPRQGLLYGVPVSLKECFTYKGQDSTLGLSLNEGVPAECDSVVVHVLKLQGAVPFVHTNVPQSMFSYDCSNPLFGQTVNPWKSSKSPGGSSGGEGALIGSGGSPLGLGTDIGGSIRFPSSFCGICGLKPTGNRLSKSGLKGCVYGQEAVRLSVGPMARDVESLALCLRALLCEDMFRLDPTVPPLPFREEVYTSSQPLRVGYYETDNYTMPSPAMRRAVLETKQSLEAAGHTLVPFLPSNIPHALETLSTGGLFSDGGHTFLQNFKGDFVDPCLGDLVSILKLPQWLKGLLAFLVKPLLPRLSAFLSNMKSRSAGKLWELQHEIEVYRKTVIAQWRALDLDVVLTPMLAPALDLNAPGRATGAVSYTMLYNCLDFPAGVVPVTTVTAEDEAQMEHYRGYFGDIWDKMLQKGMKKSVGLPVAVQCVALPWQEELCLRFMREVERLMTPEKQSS
The series is described as follows: Inhibition of recombinant C-terminal His-tagged human FAAH expressed in sf21 cells using N-arachidonoyl-[14C]-ethanolamine as substrate assessed as reduction in [14C]ethanolamine production incubated for 30 mins by scintillation counting method. Summed up: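 Human recombinant FAAH (2 µg/sample) incubated in 50 mM Tris-HCl, pH 9.5, 37 °C, 30 min with N-arachidonoyl-[14C]-ethanolamine diluted with unlabelled AEA. [14C]-ethanolamine released was quantified by scintillation counting of the aqueous phase after extraction with 2 volumes CHCl3/MeOH 1:1. Values are means of three experiments.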

The subject of series [6] is Heart. Description: Cardiotoxicity in Langendorff-perfused Sprague-Dawley rat heart assessed as corrected time duration of action potential at 0.01 uM by ECG analysis (reference value: 155.26 +/- 2.96 milliseconds). It is filed as toxicity, tissue-based.
Series [7] has as its system Heart. Description: Cardiotoxicity in Langendorff-perfused Sprague-Dawley rat heart assessed as heart rate at 1 uM by ECG analysis (reference value: 252.78 +/- 9.28 bpm). In kind it is toxicity, tissue-based.
Series [8] concerns Heart. The series is described as follows: Cardiotoxicity in Langendorff-perfused Sprague-Dawley rat heart assessed as time duration of action potential at 0.01 uM by ECG analysis (reference value: 75.65 +/- 0.87 milliseconds). It is filed as toxicity, tissue-based.
Series [9] concerns Heart. The series is described as follows: Cardiotoxicity in Langendorff-perfused Sprague-Dawley rat heart assessed as atrioventricular conduction time at 1 uM by ECG analysis (reference value: 45.62 +/- 4.49 milliseconds). In kind it is toxicity, tissue-based.
In series [10] the test system is Mus musculus. The series is described as follows: Inhibition of demyelination in experimental autoimmune encephalomyelitis C57BL/6J mouse spinal cord at 3 mg/kg, ip administered post CB2 antagonist/inverse agonist AM630 addition by luxol fast blue staining based microscopic analysis. It is filed as functional, organism-based. Summed up:
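EAE induced in female C57BL/6J mice with MOG35-55, then 3 mg/kg i.p. daily. AM251 or AM630 (1 mg/kg), where used, given 10 min before each dose. Spinal cord white matter stained with Luxol Fast Blue and demyelinated areas assessed by microscopy.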

In series [11] the target is T2, Fatty-acid amide hydrolase 1 (Rattus norvegicus) (UniProt P97612).
T2 sequence (whole entry): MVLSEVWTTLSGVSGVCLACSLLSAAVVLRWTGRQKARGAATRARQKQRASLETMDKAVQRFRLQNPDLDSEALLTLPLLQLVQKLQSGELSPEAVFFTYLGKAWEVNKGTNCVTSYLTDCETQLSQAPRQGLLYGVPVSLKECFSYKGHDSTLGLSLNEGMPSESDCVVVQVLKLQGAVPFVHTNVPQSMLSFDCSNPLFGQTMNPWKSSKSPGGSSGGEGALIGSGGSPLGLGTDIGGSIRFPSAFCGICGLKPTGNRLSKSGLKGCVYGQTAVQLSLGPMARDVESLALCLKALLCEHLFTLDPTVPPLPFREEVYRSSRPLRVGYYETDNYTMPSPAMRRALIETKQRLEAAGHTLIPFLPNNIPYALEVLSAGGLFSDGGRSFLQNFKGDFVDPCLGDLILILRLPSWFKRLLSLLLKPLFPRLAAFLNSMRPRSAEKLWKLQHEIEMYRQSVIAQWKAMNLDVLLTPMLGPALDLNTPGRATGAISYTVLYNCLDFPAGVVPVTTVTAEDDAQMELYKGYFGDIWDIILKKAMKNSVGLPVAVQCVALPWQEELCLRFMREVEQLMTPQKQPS
Description: Inhibition of FAAH in rat brain membranes up to 500 nM preincubated for 20 mins followed by fluorophosphonate-rhodamine addition measured after 30 mins by competitive affinity based proteomic profiling assay. Particulars: Membrane. In kind it is cell membranes. Summed up: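 Rat brain membranes (1 mg/mL) preincubated with 1–1000 nM inhibitor or DMSO for 20 min at 37 °C. FP-rhodamine then added and incubated a further 30 min at 37 °C. Samples run on SDS-PAGE and serine hydrolase bands quantified by in-gel fluorescence.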

Series [12] concerns Mus musculus. Description: Antinociceptive activity in CD-1 mouse assessed as inhibition of formalin-induced late phase pain response at 0.1 to 0.3 mg/kg, ip dosed 10 mins before formalin injection measured every 5 mins for 60 mins in presence of CB2 antagonist/inverse agonist AM630. It is filed as functional, organism-based. Put shortly: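 Male CD-1 mice, n = 6 per group, injected with formalin (1.25% in saline, 30 μL) into the dorsal hind paw. Inhibitor (0.1 or 0.3 mg/kg i.p. in 0.5% DMSO/saline) given 10 min before formalin. Where used, AM251 or AM630 (1 mg/kg i.p.) given 10 min before the inhibitor. Time spent lifting, licking, shaking or flinching the injected paw recorded every 5 min over 60 min.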

Calls of active or inactive are those of the source. No cut-off for these calls is given here.

A word on the IC50: it is the concentration that gives 50% inhibition.

With `O=C1[C@H](c2ccc(F)cc2)[C@@H](c2ccc3c(c2)OCO3)N1C1CCN(C(=O)n2cncn2)CC1` (racemic) [listing 1 of 2 here], the Activity result with Salmonella typhimurium is given as “Non-toxic”; in the series with Mus musculus [2], 14.1 pmol/g; in the series on Mus musculus [4], 6.6 pmol/g; in the series with Heart [7], 255.5 bpm. The Time in the series with Heart [1] worked out at 13.75 ms; in the series on Heart [3], 157.13 ms; in the series on Heart [6], 156.3 ms; in the series with Heart [8], 76.17 ms; with Heart [9] it was 46.67 ms. Further, the IC50 in series [5] was determined as 2880 nM.
`O=C1[C@H](c2ccc(F)cc2)[C@@H](c2ccc3c(c2)OCO3)N1C1CCN(C(=O)n2cncn2)CC1` (racemic) [listing 2 of 2 here]: the inhibition result (in the series on Mus musculus [10]; in series [11]; with Mus musculus [12]) was “inactive” in each case.
